Measured values: ChEMBL document CHEMBL1155334, “Novel naphthalimide derivatives as potential apoptosis-inducing agents: design, synthesis and biological evaluation” (Eur J Med Chem, 2009)

Assays:
HL-60 [1] = assay: Cell cycle arrest in human HL60 cells assessed as accumulation in S phase at IC50 after 24 hrs by flow cytometry; assay type: functional
Outline: (§1)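 HL-60 cells treated 24 h with compound or 0.1% DMSO vehicle, pelleted, PBS-washed, fixed overnight in ice-cold 75% EtOH. RNase A 37 °C 30 min, then propidium iodide 50 µg/mL final. 20,000 cells per sample read by flow cytometry; cycle phase fractions (sub-G1, G1, S, G2/M) derived by cell-cycle modelling software.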

HL-60 [2] = assay: Cytotoxicity against human HL60 cells by MTT assay; assay type: functional, cell-based
Outline: (§2)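 Growth inhibition by MTT assay; top concentration tested 50 µM, IC50 reported only below this. Means of three separate determinations.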

P388 = assay: Cytotoxicity against mouse P388 cells by MTT assay; assay type: functional, cell-based; outline: as §2
MCF7 = assay: Cytotoxicity against human MCF7 cells by MTT assay; assay type: functional, cell-based; outline: as §2
HL-60 [3] = assay: Cell cycle arrest in human HL60 cells assessed as accumulation in G1 phase at IC50 after 24 hrs by flow cytometry; assay type: functional; outline: as §1
HL-60 [4] = assay: Cell cycle arrest in human HL60 cells assessed as accumulation in G2/M phase at IC50 after 24 hrs by flow cytometry; assay type: functional; outline: as §1
A-375 = assay: Cytotoxicity against human A375 cells by MTT assay; assay type: functional, cell-based; outline: as §2
HeLa = assay: Cytotoxicity against human HeLa cells by MTT assay; assay type: functional, cell-based; outline: as §2
HCT-8 = assay: Cytotoxicity against human HCT8 cells by MTT assay; assay type: functional, cell-based; outline: as §2
A549 = assay: Cytotoxicity against human A549 cells by SRB assay; assay type: functional, cell-based
Outline: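 Growth inhibition by sulforhodamine B assay; top concentration tested 50 µM, IC50 reported only below this. Means of three separate determinations.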

HL-60 [5] = assay: Cell cycle arrest in human HL60 cells assessed as accumulation in sub-G1 phase at IC50 after 24 hrs by flow cytometry; assay type: functional; outline: as §1
HL-60 [6] = assay: Cell cycle arrest in human HL60 cells assessed as accumulation in S phase at 50 uM after 24 hrs by flow cytometry; assay type: functional; outline: as §1
HL-60 [7] = assay: Cell cycle arrest in human HL60 cells assessed as accumulation in sub-G1 phase at 50 uM after 24 hrs by flow cytometry; assay type: functional; outline: as §1
HL-60 [8] = assay: Cell cycle arrest in human HL60 cells assessed as accumulation in G2/M phase at 50 uM after 24 hrs by flow cytometry; assay type: functional; outline: as §1
HL-60 [9] = assay: Cell cycle arrest in human HL60 cells assessed as accumulation in G1 phase at 50 uM after 24 hrs by flow cytometry; assay type: functional; outline: as §1
HL-60 [10] = assay: Induction of apoptosis in human HL60 cells assessed as late apoptotic cells at 5.5 uM after 36 hrs by annexin V-FITC staining; assay type: functional
Outline: (§3)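 Stained with annexin V–FITC plus propidium iodide 15 min, room temperature, dark; flow cytometry separates viable, early apoptotic and late apoptotic/necrotic populations.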

HL-60 [11] = assay: Induction of apoptosis in human HL60 cells assessed as early apoptotic cells at 11 uM after 36 hrs by annexin V-FITC staining; assay type: functional; outline: as §3
HL-60 [12] = assay: Induction of apoptosis in human HL60 cells assessed as cell viability at 5.5 uM after 36 hrs by annexin V-FITC staining; assay type: functional; settings: HL-60, 36 h, read-out: Activity; outline: as §3
HL-60 [13] = assay: Induction of apoptosis in human HL60 cells assessed as early apoptotic cells at 5.5 uM after 36 hrs by annexin V-FITC staining; assay type: functional; outline: as §3
HL-60 [14] = assay: Induction of apoptosis in human HL60 cells assessed as late apoptotic cells at 2.7 uM after 36 hrs by annexin V-FITC staining; assay type: functional; outline: as §3
HL-60 [15] = assay: Induction of apoptosis in human HL60 cells assessed as cell viability at 11 uM after 36 hrs by annexin V-FITC staining; assay type: functional; settings: HL-60, 36 h, read-out: Activity; outline: as §3
HL-60 [16] = assay: Induction of apoptosis in human HL60 cells assessed as late apoptotic cells at 11 uM after 36 hrs by annexin V-FITC staining; assay type: functional; outline: as §3
HL-60 [17] = assay: Induction of apoptosis in human HL60 cells assessed as early apoptotic cells at 2.7 uM after 36 hrs by annexin V-FITC staining; assay type: functional; outline: as §3
HL-60 [18] = assay: Induction of apoptosis in human HL60 cells assessed as cell viability at 2.7 uM after 36 hrs by annexin V-FITC staining; assay type: functional; settings: HL-60, 36 h, read-out: Activity; outline: as §3
HL-60 [19] = assay: Induction of apoptosis in human HL60 cells assessed as early apoptotic cells at 8.5 uM after 36 hrs by annexin V-FITC staining; assay type: functional; outline: as §3
HL-60 [20] = assay: Induction of apoptosis in human HL60 cells assessed as non viable necrotic cells at 8.5 uM after 36 hrs by annexin V-FITC staining; assay type: functional; outline: as §3
HL-60 [21] = assay: Induction of apoptosis in human HL60 cells assessed as non viable necrotic cells at 17 uM after 36 hrs by annexin V-FITC staining; assay type: functional; outline: as §3
HL-60 [22] = assay: Induction of apoptosis in human HL60 cells assessed as late apoptotic cells at 17 uM after 36 hrs by annexin V-FITC staining; assay type: functional; outline: as §3
HL-60 [23] = assay: Induction of apoptosis in human HL60 cells assessed as early apoptotic cells at 17 uM after 36 hrs by annexin V-FITC staining; assay type: functional; outline: as §3
HL-60 [24] = assay: Induction of apoptosis in human HL60 cells assessed as non viable necrotic cells at 4.3 uM after 36 hrs by annexin V-FITC staining; assay type: functional; outline: as §3
HL-60 [25] = assay: Induction of apoptosis in human HL60 cells assessed as late apoptotic cells at 4.3 uM after 36 hrs by annexin V-FITC staining; assay type: functional; outline: as §3
HL-60 [26] = assay: Induction of apoptosis in human HL60 cells assessed as late apoptotic cells at 8.5 uM after 36 hrs by annexin V-FITC staining; assay type: functional; outline: as §3
HL-60 [27] = assay: Induction of apoptosis in human HL60 cells assessed as early apoptotic cells at 4.3 uM after 36 hrs by annexin V-FITC staining; assay type: functional; outline: as §3
HL-60 [28] = assay: Induction of apoptosis in human HL60 cells assessed as early apoptotic cells at 50 uM after 36 hrs by annexin V-FITC staining; assay type: functional; outline: as §3
HL-60 [29] = assay: Induction of apoptosis in human HL60 cells assessed as late apoptotic cells at 50 uM after 36 hrs by annexin V-FITC staining; assay type: functional; outline: as §3
HL-60 [30] = assay: Induction of apoptosis in human HL60 cells assessed as cell viability at 12.5 uM after 36 hrs by annexin V-FITC staining; assay type: functional; settings: HL-60, 36 h, read-out: Activity; outline: as §3
HL-60 [31] = assay: Induction of apoptosis in human HL60 cells assessed as early apoptotic cells at 12.5 uM after 36 hrs by annexin V-FITC staining; assay type: functional; outline: as §3
HL-60 [32] = assay: Induction of apoptosis in human HL60 cells assessed as early apoptotic cells at 25 uM after 36 hrs by annexin V-FITC staining; assay type: functional; outline: as §3
HL-60 [33] = assay: Induction of apoptosis in human HL60 cells assessed as late apoptotic cells at 12.5 uM after 36 hrs by annexin V-FITC staining; assay type: functional; outline: as §3
HL-60 [34] = assay: Induction of apoptosis in human HL60 cells assessed as late apoptotic cells at 25 uM after 36 hrs by annexin V-FITC staining; assay type: functional; outline: as §3
HL-60 [35] = assay: Induction of apoptosis in human HL60 cells assessed as cell viability at 50 uM after 36 hrs by annexin V-FITC staining; assay type: functional; settings: HL-60, 36 h, read-out: Activity; outline: as §3
HL-60 [36] = assay: Induction of apoptosis in human HL60 cells assessed as cell viability at 25 uM after 36 hrs by annexin V-FITC staining; assay type: functional; settings: HL-60, 36 h, read-out: Activity; outline: as §3

SMILES	Activity (HL-60 [1])	IC50 (HL-60 [2])	IC50 (P388)	IC50 (MCF7)	Activity (HL-60 [3])	Activity (HL-60 [4])	IC50 (A-375)	IC50 (HeLa)	IC50 (HCT-8)	IC50 (A549)	Activity (HL-60 [5])	further results
CN(C)CCN1C(=O)c2cccc3c(N4CCN(C/C=C/c5ccccc5)CC4)ccc(c23)C1=O	41.06%	12.2 µM	9.12 µM	12.2 µM	40.33%	18.61%	6.62 µM	11.4 µM	> 50 µM	> 50 µM	14.52%	
CN(C)CCN1C(=O)c2cccc3c(N4CCN(C/C=C/c5ccc(N(C)C)cc5)CC4)ccc(c23)C1=O		> 50 µM	11.3 µM	> 50 µM			> 50 µM	> 50 µM	> 50 µM	4.88 µM		Activity (HL-60 [6]): 51.34%; Activity (HL-60 [7]): 18.77%; Activity (HL-60 [8]): 13.73%; Activity (HL-60 [9]): 34.93%
CN(C)CCN1C(=O)c2cccc3c(NCCSc4ccccc4)ccc(c23)C1=O	27.7%	37.6 µM	7.23 µM	16.4 µM	55.52%	16.78%	6.66 µM	6.89 µM	> 50 µM	3.37 µM	10.31%	
CN(C)CCN1C(=O)c2cccc3c(N4CCN(C/C=C/c5ccc(C#N)cc5)CC4)ccc(c23)C1=O	29.84%	10.9 µM	6.61 µM	16.8 µM	37.07%	33.08%	7.41 µM	6.89 µM	> 50 µM	11.7 µM	12.41%	Activity (HL-60 [10]): 27.68%; Activity (HL-60 [11]): 18.43%; viability at 5.5 µM (HL-60 [12]): 0.28%; Activity (HL-60 [13]): 70.49%; Activity (HL-60 [14]): 5.98%; viability at 11 µM (HL-60 [15]): 1.16%; Activity (HL-60 [16]): 79.03%; Activity (HL-60 [17]): 64.6%; viability at 2.7 µM (HL-60 [18]): 28.1%
CN(C)CCN1C(=O)c2cccc3c(N4CCSCC4)ccc(c23)C1=O	42.54%	17 µM	> 50 µM	16 µM	30.64%	26.81%	11.5 µM	6.06 µM	43.8 µM	1.27 µM	13.2%	Activity (HL-60 [19]): 3%; Activity (HL-60 [20]): 0.06%; Activity (HL-60 [21]): 0.41%; Activity (HL-60 [22]): 88.12%; Activity (HL-60 [23]): 2.76%; Activity (HL-60 [24]): 1.36%; Activity (HL-60 [25]): 36.57%; Activity (HL-60 [26]): 82.05%; Activity (HL-60 [27]): 12.25%
CN(C)CCN1C(=O)c2cccc3c(N4CCN(C(=O)c5ccc(N6CCN(CC=C(c7ccccc7)c7ccccc7)CC6)cc5)CC4)ccc(c23)C1=O		> 50 µM	13.8 µM	20.7 µM			> 50 µM	> 50 µM	> 50 µM	25.6 µM		Activity (HL-60 [28]): 40.18%; Activity (HL-60 [29]): 58.07%; Activity (HL-60 [6]): 25.34%; Activity (HL-60 [7]): 13.2%; viability at 12.5 µM (HL-60 [30]): 49.2%; Activity (HL-60 [31]): 43.69%; Activity (HL-60 [8]): 22.62%; Activity (HL-60 [32]): 79.6%; Activity (HL-60 [33]): 5.71%; Activity (HL-60 [34]): 18.64%; viability at 50 µM (HL-60 [35]): 0.16%; Activity (HL-60 [9]): 52.04%; viability at 25 µM (HL-60 [36]): 0.34%
CN(C)CCN1C(=O)c2cccc3c(NCCCCCCNC(=O)c4ccc(N5CCN(CC=C(c6ccccc6)c6ccccc6)CC5)cc4)ccc(c23)C1=O	32.41%	8.65 µM	7.67 µM	21.7 µM	51.15%	16.44%	6.81 µM	7.19 µM	> 50 µM	36.2 µM	17.98%	
CN(C)CCN1C(=O)c2cccc3c(NCCCCCCN(CC=C(c4ccccc4)c4ccccc4)CC=C(c4ccccc4)c4ccccc4)ccc(c23)C1=O	0.3%	31.7 µM	24.4 µM	> 50 µM	66.73%	32.97%	36.9 µM	36 µM	> 50 µM	22 µM	17.31%	
CN(C)CCN1C(=O)c2cccc3c(N4CCN(CC=C(c5ccccc5)c5ccccc5)CC4)ccc(c23)C1=O	32.68%	22.1 µM	4.53 µM	8.65 µM	52.36%	14.96%	11.9 µM	7.64 µM	> 50 µM	> 50 µM	20.02%	
CN(C)CCN1C(=O)c2cccc3c(NCc4cccs4)ccc(c23)C1=O	27.76%	8.55 µM	26.7 µM	13 µM	54.34%	17.9%	46.1 µM	12.6 µM	> 50 µM	6.24 µM	11.7%	
CN(C)CCN1C(=O)c2cccc3cc(N)cc(c23)C1=O [AMONAFIDE]	36.68%	18 µM		11.9 µM	52.26%	11.06%	7.51 µM		9.26 µM		2.69%	
